# Source: ChEMBL document CHEMBL4145525, “Machine learning prioritizes synthesis of primaquine ureidoamides with high antimalarial activity and attenuated cytotoxicity” (Eur J Med Chem, 2018)
# What was measured:
# L6 = test: Cytotoxicity against rat L6 cells assessed as reduction in cell viability after 70 hrs by Alamar blue assay; assay type: cell-based; conditions: L6, 70 h
# Summary of the method: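 L6 rat skeletal myoblasts were plated at 4000 cells/well in RPMI 1640 with L-glutamine and 10% FBS. Eleven 3-fold drug dilutions, 100 to 0.002 µg/ml. After 70 h, Alamar Blue was added for 2 h and fluorescence read (ex 536 nm, em 588 nm). IC50 by linear interpolation from sigmoid dose-inhibition curves.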
# Plasmodium falciparum = test: Antiplasmodial activity against erythrocytic stage of Plasmodium falciparum NF54 assessed as reduction in [3H]hypoxanthine incorporation after 48 hrs by liquid scintillation counting method; assay type: functional, organism-based
# Summary of the method: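 Asexual blood-stage NF54 grown in hypoxanthine-free RPMI 1640 with HEPES, NaHCO3, neomycin and Albumax, using washed human A+ erythrocytes at 2.5% hematocrit and 0.3% parasitemia. Compounds were made as 10 mg/ml DMSO stocks and run as eleven 3-fold dilutions, 100 to 0.002 µg/ml. Incubation at 37 °C in 4% CO2, 3% O2, 93% N2. After 48 h, 0.5 µCi 3H-hypoxanthine was added for a further 24 h, then harvested and scintillation counted. IC50 by linear interpolation of sigmoidal curves; averages of 2–3 independent experiments.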
# [1] = Selectivity index, ratio of IC50 for rat L6 cells to IC50 for erythrocytic stage of Plasmodium falciparum NF54; assay type: toxicity; conditions: read-out: Ratio IC50
# Summary of the method: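 Ratio of the L6 cytotoxicity IC50 to the IC50 against P. falciparum NF54.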
# HCT-116 = test: Cytotoxicity against human HCT116 cells assessed as growth inhibition after 72 hrs by MTT assay; assay type: cell-based; conditions: HCT-116, 72 h
# Summary of the method: (§1)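 Cells cultured in DMEM or RPMI-1640 with 10% FBS, 2 mM L-glutamine and antibiotics at 37 °C, 5% CO2. Seeded at 2×10^4–4×10^4 cells/well and attached for 24 h before five serial 10-fold compound dilutions, final DMSO <0.2%. MTT at 72 h. IC50 interpolated between the two concentrations flanking 50% growth inhibition; single experiment.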
# HL-60 = test: Cytotoxicity against human HL60 cells assessed as growth inhibition after 72 hrs by MTT assay; assay type: cell-based; conditions: HL-60, 72 h
# NCI-H460 = test: Cytotoxicity against human NCI-H460 cells assessed as growth inhibition after 72 hrs by MTT assay; assay type: cell-based; conditions: NCI-H460, 72 h
# Summary of the method: (§2)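 Monolayers grown in DMEM or RPMI-1640 with 10% FBS, 2 mM L-glutamine and penicillin/streptomycin at 37 °C, 5% CO2. Seeded at 2×10^4–4×10^4 cells/well and attached for 24 h. Five serial 10-fold dilutions added, final DMSO <0.2%. MTT read-out at 72 h; percentage growth calculated. IC50 by linear interpolation between concentrations bracketing 50% growth; at least two biological replicates.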
# MCF7 = test: Cytotoxicity against human MCF7 cells assessed as growth inhibition after 72 hrs by MTT assay; assay type: cell-based; conditions: MCF7, 72 h; summary of the method: as §2
# SW-620 = test: Cytotoxicity against human SW620 cells assessed as growth inhibition after 72 hrs by MTT assay; assay type: cell-based; conditions: SW-620, 72 h; summary of the method: as §2
# CAPAN-1 = test: Cytotoxicity against human Capan1 cells assessed as growth inhibition after 72 hrs by MTT assay; assay type: cell-based; conditions: CAPAN-1, 72 h; summary of the method: as §1
# K562 = test: Cytotoxicity against human K562 cells assessed as growth inhibition after 72 hrs by MTT assay; assay type: cell-based; conditions: K562, 72 h
IC50 (Plasmodium falciparum),SMILES,IC50 (L6),selectivity ratio [1],other results
10.3 µM,COc1cc(NC(C)CCCNC(=O)NNC(=O)NC(c2ccccc2)c2ccccc2)c2ncccc2c1 (stereo unspecified),,,
6.5 µM,COc1cc(NC(C)CCCNC(=O)NC(C(=O)N(C)C(c2ccccc2)c2ccccc2)c2ccccc2)c2ncccc2c1 (stereo unspecified),> 140 µM,> 21.5,IC50 (HCT-116): > 100 µM; IC50 (HL-60): > 100 µM; IC50 (NCI-H460): 64 µM; IC50 (MCF7): > 100 µM; IC50 (SW-620): > 100 µM; IC50 (CAPAN-1): > 100 µM; IC50 (K562): > 100 µM
22.2 µM,COc1ccc(/C=C/C(=O)NNC(=O)NCCCC(C)Nc2cc(OC)cc3cccnc23)cc1 (stereo unspecified),3.6 µM,0.2,
22.1 µM,COc1cc(NC(C)CCCNC(=O)/C=C/c2ccc3c(c2)OCO3)c2ncccc2c1 (stereo unspecified),29 µM,1.3,
15.6 µM,COc1cc(NC(C)CCCNC(=O)/C=C/c2cccc(C(F)(F)F)c2)c2ncccc2c1 (stereo unspecified),16.2 µM,1,
15.2 µM,COc1cc(NC(C)CCCNC(=O)NNC(=O)Nc2ccc(Cl)c(C(F)(F)F)c2)c2ncccc2c1 (stereo unspecified),,,
3.7 µM,COc1cc(NC(C)CCCNC(=O)NNC(=O)NCCCC(C)Nc2cc(OC)cc3cccnc23)c2ncccc2c1 (stereo unspecified),76.6 µM,20.7,
27.4 µM,COc1cc(NC(C)CCCNC(=O)NCCO)c2ncccc2c1 (stereo unspecified),,,
11.9 µM,COc1cc(NC(C)CCCNC(=O)Nc2cc(C(F)(F)F)cc(C(F)(F)F)c2)c2ncccc2c1 (stereo unspecified),14.9 µM,1.3,
> 19.4 µM,COc1cc(NC(C)CCCNC(=O)NNC(=O)/C=C/c2ccc(C(F)(F)F)cc2)c2ncccc2c1 (stereo unspecified),28.3 µM,< 1.5,
14.9 µM,COc1cc(NC(C)CCCNC(=O)NNC(=O)Nc2cccc(Cl)c2)c2ncccc2c1 (stereo unspecified),58.6 µM,3.9,
4.3 µM,COc1cc(NC(C)CCCNC(=O)NC(c2ccccc2)c2ccc(Cl)cc2)c2ncccc2c1 (stereo unspecified),140 µM,32.6,
27.1 µM,COc1cc(NC(C)CCCNC(=O)NNC(=O)NCCc2ccccc2)c2ncccc2c1 (stereo unspecified),,,
> 21.4 µM,COc1cc(NC(C)CCCNC(=O)NNC(=O)/C=C/c2ccccc2F)c2ncccc2c1 (stereo unspecified),25.1 µM,< 1.2,
65.9 µM,COc1cc(NC(C)CCCNC(=O)NC2CCCC2)c2ncccc2c1 (stereo unspecified),,,
1.5 µM,COc1cc(NC(C)CCCNC(=O)NCCNC(c2ccccc2)(c2ccccc2)c2ccccc2)c2ncccc2c1 (stereo unspecified),> 171 µM,> 114,
47.3 µM,COc1cc(NC(C)CCCNC(=O)NCc2ccncc2)c2ncccc2c1 (stereo unspecified),,,

# Second part, the compound before the results:
SMILES,IC50 (Plasmodium falciparum),IC50 (L6),selectivity ratio [1],other results
COc1cc(NC(C)CCCNC(=O)NNC(=O)N(CCO)CCO)c2ncccc2c1 (stereo unspecified),41.4 µM,178 µM,4.3,
COc1cc(NC(C)CCCNC(=O)/C=C/c2cc(OC)c(OC)c(OC)c2)c2ncccc2c1 (stereo unspecified),8.1 µM,> 210 µM,> 25.9,
COc1cc(NC(C)CCCNC(=O)Nc2ccc(Cl)c(C(F)(F)F)c2)c2ncccc2c1 (stereo unspecified),17.1 µM,,,
COc1ccc(/C(=N/NC(=O)NCCCC(C)Nc2cc(OC)cc3cccnc23)c2ccccc2)cc1 (stereo unspecified),4.1 µM,> 195 µM,> 47.6,
COc1cc(NC(C)CCCNC(=O)NNC(=O)/C(C)=C/c2ccccc2)c2ncccc2c1 (stereo unspecified),22.9 µM,36.5 µM,1.6,
COc1cc(NC(C)CCCNC(=O)NNC(=O)/C=C/c2cc(OC)c(OC)c(OC)c2)c2ncccc2c1 (stereo unspecified),4.5 µM,138 µM,30.7,
COc1cc(NC(C)CCCNC(=O)/C=C/c2ccc(C(F)(F)F)cc2)c2ncccc2c1 (stereo unspecified),12.9 µM,160 µM,12.4,
COc1cc(NC(C)CCCNC(=O)NNC(=O)NC(CO)(CO)CO)c2ncccc2c1 (stereo unspecified),66.7 µM,,,
COc1cc(NC(C)CCCNC(=O)NNC(=O)Nc2ccc(Br)cc2)c2ncccc2c1 (stereo unspecified),17.8 µM,38.7 µM,2.2,
COc1ccc(/C(=N/NC(=O)NNC(=O)NCCCC(C)Nc2cc(OC)cc3cccnc23)c2ccccc2)cc1 (stereo unspecified),5.6 µM,16 µM,2.9,
COc1cc(NC(C)CCCNC(=O)/C=C/c2ccc(Cl)cc2)c2ncccc2c1 (stereo unspecified),13.7 µM,16.8 µM,1.2,
COc1cc(NC(C)CCCNC(=O)NNC(=O)/C=C/c2ccc(OC)c(OC)c2)c2ncccc2c1 (stereo unspecified),> 19.7 µM,37 µM,< 1.9,
COc1cc(NC(C)CCCNC(=O)/C=C/c2ccccc2F)c2ncccc2c1 (stereo unspecified),13.2 µM,3.5 µM,0.3,
COc1cc(NC(C)CCCNC(=O)NNC(=O)/C=C/c2ccccc2)c2ncccc2c1 (stereo unspecified),17.2 µM,13.9 µM,0.8,
COc1cc(NC(C)CCCNC(=O)NNC(=O)Nc2ccc(C(F)(F)F)cc2)c2ncccc2c1 (stereo unspecified),10.3 µM,14.9 µM,1.4,
COc1cc(NC(C)CCCNC(=O)/C(C)=C/c2ccccc2)c2ncccc2c1 (stereo unspecified),> 24.8 µM,> 250 µM,,
COc1cc(NC(C)CCCNC(=O)NNC(=O)N(C)C(c2ccccc2)c2ccccc2)c2ncccc2c1 (stereo unspecified),10 µM,10.4 µM,1,
COc1cc(NC(C)CCCNC(=O)NNC(=O)/C=C/c2ccc(Cl)cc2)c2ncccc2c1 (stereo unspecified),24.2 µM,7.3 µM,0.3,
COc1cc(NC(C)CCCNC(=O)NNC(=O)NCc2ccccc2)c2ncccc2c1 (stereo unspecified),> 111 µM,,,

SMILES,IC50 (Plasmodium falciparum),IC50 (L6),selectivity ratio [1],other results
COc1cc(NC(C)CCCNC(=O)NNC(=O)NC(c2ccccc2)c2ccc(Cl)cc2)c2ncccc2c1 (stereo unspecified),7.5 µM,8.4 µM,1.1,
COc1cc(NC(C)CCCNC(=O)N(C2CCCCC2)C2CCCCC2)c2ncccc2c1 (stereo unspecified),8.1 µM,,,
COc1cc(NC(C)CCCNC(=O)/C=C/c2ccccc2)c2ncccc2c1 (stereo unspecified),15.1 µM,18.5 µM,1.2,
COc1cc(NC(C)CCCNC(=O)NNC(=O)/C=C/c2ccc3c(c2)OCO3)c2ncccc2c1 (stereo unspecified),20.4 µM,15.5 µM,0.8,
COc1cc(NC(C)CCCNC(=O)NCCCO)c2ncccc2c1 (stereo unspecified),52.4 µM,,,
COc1cc(NC(C)CCCNC(=O)NNC(=O)/C=C/c2cc(C(F)(F)F)cc(C(F)(F)F)c2)c2ncccc2c1 (stereo unspecified),> 17.1 µM,> 170 µM,,
COc1cc(NC(C)CCCNC(=O)NC2CCCCC2)c2ncccc2c1 (stereo unspecified),42.1 µM,,,
COc1ccc(/C=C/C(=O)NCCCC(C)Nc2cc(OC)cc3cccnc23)cc1 (stereo unspecified),12.4 µM,> 240 µM,> 19.4,
COc1cc(NC(C)CCCNC(=O)/C=C/c2cc(C(F)(F)F)cc(C(F)(F)F)c2)c2ncccc2c1 (stereo unspecified),11.3 µM,158 µM,14,
COc1cc(NC(C)CCCNC(=O)NNC(=O)NCCCCCO)c2ncccc2c1 (stereo unspecified),43.7 µM,,,
COc1cc(NC(C)CCCNC(=O)NNC(=O)Nc2ccc(Cl)cc2)c2ncccc2c1 (stereo unspecified),17.8 µM,91.9 µM,5.2,
COc1cc(NC(C)CCCNC(=O)/C=C/c2ccc(OC)c(OC)c2)c2ncccc2c1 (stereo unspecified),11.9 µM,> 220 µM,> 18.5,
COc1cc(NC(C)CCCNC(=O)NNC(=O)/C=C/c2cccc(C(F)(F)F)c2)c2ncccc2c1 (stereo unspecified),> 19.4 µM,10.6 µM,< 0.5,
COc1cc(NC(C)CCCNC(=O)NNC(=O)Nc2cccc(C(F)(F)F)c2)c2ncccc2c1 (stereo unspecified),11.8 µM,32.1 µM,2.7,
COc1cc(NC(C)CCCNC(=O)NNC(=O)NCCCO)c2ncccc2c1 (stereo unspecified),58.8 µM,,,
COc1cc(NC(C)CCCNC(=O)NNC(=O)NC2CCCCC2)c2ncccc2c1 (stereo unspecified),46.3 µM,,,
COc1cc(NC(C)CCCNC(=O)NNC(=O)NOCc2ccccc2)c2ncccc2c1 (stereo unspecified),20.8 µM,,,
COc1cc(NC(C)CCCNC(=O)NCCCC(C)Nc2cc(OC)cc3cccnc23)c2ncccc2c1 (stereo unspecified),6.4 µM,> 180 µM,> 28.1,
COc1cc(NC(C)CCCNC(=O)NNC(=O)NC2CCCC2)c2ncccc2c1 (stereo unspecified),75.4 µM,,,
